The subject of test [1] is Escherichia coli. Kind of test: Antibacterial assay. It counts as cell-based. The following applies: Gram-negative.
Test [2] has as its system Staphylococcus aureus. Put plainly: Antibacterial assay. It counts as cell-based. The following applies: Gram-positive.
Test [3] concerns Bacillus subtilis. Kind of test: Antibacterial assay. It counts as cell-based. The following applies: Gram-positive.
Test [4] deals with Proteus vulgaris. Kind of test: Antibacterial assay. The test is classed as cell-based. Particulars: Gram-negative.
The test system of test [5] is Pseudomonas aeruginosa. Put plainly: Antibacterial assay. It counts as cell-based. The following applies: Gram-negative.
The subject of test [6] is HEKa cells. Kind of test: Cell viability. It counts as cell-based. The following applies: Homo sapiens, read-out: IC50 (mean ± SD; n = 3). The method, boiled down:
(§1)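 Cells were grown in medium with 10% FBS and penicillin/streptomycin 100 units/mL, humidified, at 37 °C and 5% CO2; HT-29 and HEKa were in RPMI-1640. About 2000 cells/well were seeded in 96-well plates. Cells were rinsed once with PBS and five times with distilled water.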

Test [7] is described as follows: DPPH free radical scavenging assay. Particulars: t = 16 min. In short, it runs like this: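 Radical scavenging was read by absorbance. Percent inhibition = (Abs0 − AbsT)/Abs0 × 100, where Abs0 is the control at t = 0 and AbsT is the sample with DPPH at t = 16 min.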
A general note: The DPPH test is a chemical assay of radical scavenging.

In test [8] the test system is PC-3 cells. Kind of test: Cell viability. The test is classed as cell-based. Particulars: Homo sapiens, PC-3, read-out: IC50 (mean ± SD; n = 3). In short, it runs like this: as §1
Test [9] concerns HepG2 cells. Kind of test: Cell viability. It counts as cell-based. Particulars: Homo sapiens, HepG2, read-out: IC50 (mean ± SD; n = 3). The method, boiled down:
as §1

Test [10] deals with HT-29 cells. Kind of test: Cell viability. The test is classed as cell-based. Particulars: Homo sapiens, HT-29, read-out: IC50 (mean ± SD; n = 3). The method, boiled down:
as §1

Test [11] has as its system HepG2 cells. Kind of test: Cell cycle analysis. The following applies: HepG2, 48 h. It counts as cell-based, human.
Test [12] deals with HT-29 cells. Kind of test: Cell cycle analysis. The following applies: HT-29, 48 h. It counts as cell-based, human.
Test [13] deals with Candida albicans. Kind of test: Antifungal assay. It counts as cell-based. The following applies: C. albicans. In short, it runs like this: (§2)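 Antifungal agar diffusion read as inhibition zone diameter in mm, with amphotericin B as positive control.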
Test [14] concerns Aspergillus flavus. Put plainly: Antifungal assay. Particulars: A. flavus. The test is classed as cell-based. The method, boiled down:
as §2

Test [15] deals with Aspergillus niger. Put plainly: Antifungal assay. The test is classed as cell-based. Particulars: A. niger. The method, boiled down:
as §2

For test [16], the system named is C. tropicalis. Kind of test: Antifungal assay. It counts as cell-based, Candida tropicals. The method, boiled down:
as §2

Converted amounts (≈) assume the structure as drawn.

Consider `CC1(C)S[C@@H]2[C@H](NC(=O)[C@H](N)c3ccc(O)cc3)C(=O)N2[C@H]1C(=O)O` [Amoxicillin], for which the Inhibition zone in test [1] was 33 ± 2.90 mm; in [2], 20 ± 1.90 mm; in test [3] it was 23 ± 6.40 mm; in test [4], 30 ± 4.00 mm; in [5], 39 ± 2.40 mm.

Take `CC1(C)C[C@H](O)C[C@@]2(C)OC(=O)C=C12` [Compound 3, loliolide]: the IC50 came to 3.1 ± 0.1 µg/mL (≈ 15.8 µM) in test [6], 11.9 ± 1.31 µg/mL (≈ 60.6 µM) in test [8], 4.6 ± 0.51 µg/mL (≈ 23.4 µM) in test [9] and 8.9 ± 0.97 µg/mL (≈ 45.4 µM) in test [10]. Moreover, the Inhibition zone in test [1] came out at 10 ± 1.40 mm; in [2], 16 ± 1.90 mm; in test [3], 15 ± 1.70 mm; in [4], 10 ± 1.50 mm; in test [5], 09 ± 1.20 mm. The “IC50 (DPPH free radical scavenging)” value in [7] stood at 55.9 µg/mL (≈ 285 µM).

For the molecule `COc1cccc2c1C(=O)c1c(O)c3c(c(O)c1C2=O)C[C@@](O)(C(=O)CO)C[C@@H]3O[C@H]1C[C@H](N)[C@H](O)[C@H](C)O1` [Doxorubicin], the 50% inhibitory concentration (IC50) in test [6] worked out at 0.7 ± 0.04 µg/mL (≈ 1.29 µM); in test [10], 1.7 ± 0.02 µg/mL (≈ 3.13 µM). Further, the “cell cycle arrest phase” value in [11] and in [12] was “arrested in G2 phase” each time.

As for `C[C@@H]1[C@H](O)[C@@H](C)/C=C/C=C/C=C/C=C/C=C/C=C/C=C/[C@H](O[C@@H]2O[C@H](C)[C@@H](O)[C@H](N)[C@@H]2O)C[C@@H]2O[C@](O)(C[C@@H](O)C[C@@H](O)[C@H](O)CC[C@@H](O)C[C@@H](O)CC(=O)O[C@H]1C)C[C@H](O)[C@H]2C(=O)O` [amphotericin B], the “diameter of inhibition zone” value in test [13] worked out at 29 ± 0.90 mm; in [14], 33 ± 1.11 mm; in test [15], 41 ± 0.70 mm; in test [16], 25 ± 0.87 mm.

`O=C1O[C@H]([C@@H](O)CO)C(O)=C1O` [vitamin C]: the “IC50 (DPPH free radical scavenging)” value in [7] worked out at 14.2 µg/mL (≈ 80.6 µM).

Usually IC50 stands for the concentration that gives 50% inhibition.
